M1 ag: M1 muscarinic receptor agonists, primary screen, CHO-M1 cells, Fluo-4 calcium, agonist mode; B-score at 10 µM; 3% of 64,000 active; Fluo-4 calcium fluorescence; hits give high values; AID 626, 2007; Muscarinic acetylcholine receptor M1;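 active = fluorescence rise, raw or as B-score row- and column-corrected plate score, outside the 99.7% band of its plate's samples, either direction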
RORA act: activators of orphan receptor RORA, primary screen, cell-based, luminescence | Nuclear receptor ROR-alpha (Homo sapiens), P35398 | CHO-K1 Gal4-RORA LBD luciferase reporter; percent increase over mock-subtracted basal signal | activation, % at 10 µM | 1.5% of 65,000 active | AID 560, 2006;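 active = activation above the mean of all tested compounds plus 3 SD, cut at about 49% in these data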;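 note: 0% = DMSO-treated RORA cells and 100% = added signal equal to DMSO minus mock-transfected cells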
M1 antag: antagonists of rat M1 muscarinic receptor | B-score at 10 µM | Muscarinic acetylcholine receptor M1 (Rattus norvegicus), P08482 | 3.4% of 64,000 active | CHO-M1 cells, Fluo-4 calcium, ACh EC80 antagonist mode; hits give low values;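 active = calcium fluorescence response, raw or row-and-column corrected B-score, differing from the plate sample mean either way at a set confidence level, mostly lower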
Target sequence (P08482 whole entry, looked up): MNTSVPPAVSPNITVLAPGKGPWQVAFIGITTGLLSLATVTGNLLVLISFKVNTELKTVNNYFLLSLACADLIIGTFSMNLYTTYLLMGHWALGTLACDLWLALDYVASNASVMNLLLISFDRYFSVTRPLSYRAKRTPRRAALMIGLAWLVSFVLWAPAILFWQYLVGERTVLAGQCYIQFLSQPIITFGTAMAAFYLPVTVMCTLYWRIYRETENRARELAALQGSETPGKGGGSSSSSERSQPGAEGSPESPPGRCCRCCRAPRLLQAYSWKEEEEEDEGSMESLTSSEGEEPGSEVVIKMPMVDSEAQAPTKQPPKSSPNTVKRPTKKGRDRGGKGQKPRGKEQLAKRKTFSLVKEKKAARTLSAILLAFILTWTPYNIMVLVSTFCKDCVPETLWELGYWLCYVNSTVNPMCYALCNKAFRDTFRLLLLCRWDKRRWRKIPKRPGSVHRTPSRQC
SF1 activator: activators of human SF-1, primary screen, cell-based, CHO-K1, Gal4-SF-1 LBD, luciferase luminescence; CHO-K1 Gal4-SF-1 LBD luciferase reporter; % increase over DMSO SF-1-specific signal; activation, % at 10 µM; 1.9% of 65,000 active; Steroidogenic factor 1 (Homo sapiens), Q13285; AID 522, 2006;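 active = activation above the mean activation of all tested compounds plus 3 SD, cut at about 50% in these data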
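Test system: CHO-K1 cells co-transfected with Gal4 DBD–human SF-1 LBD, 5xGal4 luciferase reporter. Quantity: 4,000 cells per well. Compound: 10 µM only. Incubation: compound added 1 h post-seeding, 20 h exposure at 37 °C, 5% CO2. Detection: SteadyLite luciferase luminescence. Replication: one test per compound.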
HePTP inhibitor: inhibitors of human HePTP phosphatase, primary screen, biochemical, absorbance, leukemia target. Tyrosine-protein phosphatase non-receptor type 7 (Homo sapiens), P35236. recombinant HePTP phosphatase activity, OD absorbance. inhibition, % at 20 µM. 0.64% of 110,000 active. AID 521, 2006; in the data active = inhibition above about 50%;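 note: plate controls were vehicle for no effect and reference inhibitor for full effect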
D1 mod: D1 CRE-luciferase signal change, two-sided – cell-based, HEK293 D1, dopamine EC30, D1 allosteric modulator project, primary screen | D(1A) dopamine receptor (Homo sapiens), P21728 | dopamine EC30 potentiation; actives deviate in either direction | B-score at 10 µM | 5.9% of 58,000 active;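 active = luminescence count or its row- and column-corrected plate score outside the 99.7% band of the plate's sample wells, on either side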
M1 antag confirm: rat M1 muscarinic receptor antagonists, confirmation, CHO cells, Fluo-4 calcium, duplicate; shares compounds with M1 antag; ACh EC80 antagonism; hits give low values; calcium response (max-min fluorescence) at 10 µM; 43% of 1,700 active;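 active = calcium response below the same-plate mean of wells given acetylcholine alone at its 80%-effect dose, minus 3 SD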;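 note: raw fluorescence intensity difference in arbitrary instrument units and not normalized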
mGluR4 antag: human mGluR4 response to M1 antagonist hits, M1 allosteric modulator project, cell-based, antagonist mode, secondary assay 1; shares compounds with M1 antag; CHO-mGluR4 calcium flux, Fluo-4 fluorescence, glutamate EC80; hits give low values; fluorescence response (max-min) at 10 µM; 0.9% of 1,700 active; AID 678, 2007;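 active = fluorescence response below the plate's average for near-maximal glutamate wells, less 3 SD of those wells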;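 note: raw unnormalized fluorescence span taken in the window right after glutamate addition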
* = called active by the depositor; x = no result shown. Shown are actives, neighbours in structure and some others; about 8.2% of the full set was active somewhere.

SMILES	M1 ag	RORA act	M1 antag	SF1 activator	HePTP inhibitor	D1 mod	M1 antag confirm	mGluR4 antag
CC[N+](C)(CC)CCOC(=O)C(O)(c1ccccc1)C1CCCCC1 (stereo not drawn)	-0.39	-2	-16*	4	6	0.87	10*	213
O=C(c1cc(-c2ccco2)on1)N1CCN(C(c2ccccc2)c2ccccc2)CC1	-1.5	-4	-2.7*	-18	7	-0.4	458	170
CCOC(=O)c1cnc2c(C)cccc2c1NCc1ccco1	1.8	x	-8.3*	x	3	1.6	321*	249
Cc1c(C(=O)NCc2cccnc2)oc2ccc(S(=O)(=O)N3CCCCCC3)cc12	-0.73	14	-1.6*	-14	0	-0.52	617	268
Cc1ccc(C(=O)C2=C(O)C(=O)N(c3ncccn3)C2c2cccc(Cl)c2)o1 (stereo not drawn)	0.15	-5	0.19	-10	6	x	x	x
Cn1c(=O)[nH]c(=O)c2c1nc(N1CCCCCC1)n2Cc1cccc2ccccc12	-0.21	-12	0.4	-1	-4	x	x	x
CN(C)S(=O)(=O)c1cccc(C(=O)Nc2ccc(Cl)cn2)c1	-0.095	18	-3*	65*	1	x	683	175
Cc1ccc(-c2ccc(CCC(=O)O)n2NC(=O)c2ccco2)cc1	0.099	-6	-0.29	8	1	-0.22	x	x
COc1cc(C2N(c3ccc(F)cc3)C(=O)C3CCCN32)cc(OC)c1OC (stereo not drawn)	-0.16	-6	-4.4*	-10	4	-0.39	634	237
COC(=O)N1CC(c2ccccc2)CC1=O (stereo not drawn)	-0.031	-16	-2.3*	10	1	0.077	694	253
O=C(Nc1cccc(NC(=O)c2ccc(Br)o2)n1)c1ccc(Br)o1	1.7	-14	1.3	4	10	x	x	x
COc1cccc(OCCCCSc2ncccn2)c1	-0.43	1	-0.031	-3	-6	x	x	x
CC(=O)Oc1cccc(/C=c2\sc3nc(-c4ccco4)nn3c2=O)c1	-0.3	-21	0.076	-10	5	-2.1	x	x
COC(=O)CSC1=C(C#N)C(c2ccc(F)cc2)CC(=O)N1 (stereo not drawn)	-0.88	-9	-2.2*	-1	6	-0.33	632	197
CCOc1ccc(S(=O)(=O)Nc2cc(Cl)ccc2O)cc1	-0.058	15	-3.1*	-11	3	-0.21	457*	225
CC(C)COc1ccc(C(=O)CCN2CCCCC2)cc1	-0.21	-5	-7*	-14	10	0.086	278*	199
COc1cc(C(=O)N2CCN(c3cccc(C)c3C)CC2)cc(OC)c1OC	0.067	-16	1.5	5	6	1.7	x	x
Cc1ccc(OCc2nc(C#N)c(NCCCn3ccnc3)o2)cc1	-0.066	3	-1.5	5	9	-0.12	x	x
COc1ccc(-n2nnc3c(=O)n(CC(=O)N4CCCc5ccccc54)cnc32)cc1	1.2	5	-0.12	13	4	x	x	x
Cc1cc(C(=O)OCC(=O)c2ccc3c(c2)OCCO3)c(C)o1	0.048	-3	-0.39	35	2	x	x	x
O=C(Oc1ccc(OC(=O)N2CCCCC2)cc1)c1ccccc1	-0.083	2	-2.9*	7	6	-0.46	237*	293
Oc1ccc(Br)cc1CN1CCN(C2CCN(Cc3ccccc3)CC2)CC1	x	x	x	x	-1	x	x	x
COc1ccccc1N1CCN(C(=O)Cc2cccs2)CC1	-0.43	-12	-1.9*	-18	10	0.49	544	200
CCOC(=O)N1CCC(N2C(=O)c3ccccc3C2Nc2cc(C(=O)OC)cc(C(=O)OC)c2)CC1 (stereo not drawn)	-0.12	21	-2.8*	-10	6	2.3	695	198
Cc1cc(C)c(C(CC(=NNC(N)=O)c2cccs2)C(C#N)C#N)c(C)c1 (stereo not drawn)	x	x	x	x	8	x	x	x
SMILES	M1 ag	RORA act	M1 antag	SF1 activator	HePTP inhibitor	D1 mod	M1 antag confirm	mGluR4 antag
COc1ccc(C(CNC(=O)c2ccc(S(=O)(=O)N3CCOCC3)cc2)N2CCCCC2)cc1 (stereo not drawn)	-0.69	-10	-3.2*	15	7	-0.21	576	186
CCOC(=O)c1ccc2ncc(C(=O)OCC)c(NCCCN3CCOCC3)c2c1	0.27	14	-4.6*	6	7	0.72	405*	242
CCOC(=O)c1[nH]c2ccc(Br)cc2c1NC(=O)CCN1CCN(C(=O)OCC)CC1	2.6	-7	-0.5	2	6	-0.022	x	x
O=C(CC(c1ccccc1)c1cc(Cl)ccc1O)N1CCOCC1 (stereo not drawn)	0.17	-8	-2.6*	-2	4	-1.2	477	214
COc1ccc(-c2nnc(SCC(=O)N3CCCC3)o2)cc1OC	0.51	-11	-0.94	3	x	0.19	x	x
CCC(O)(CCN1CCCCC1)c1ccccc1 (stereo not drawn)	0.35	7	-11*	-12	13	-0.33	111*	213
COC(=O)c1[nH]c2cc(OC)ccc2c1NC(=O)CN1CCN(c2cccc(C)c2)C(C)C1 (stereo not drawn)	-0.085	26	-0.1	17	0	0.61	x	x
COc1cccc(C2CC(c3ccc(C)cc3)Nc3nc(N)nn32)c1 (stereo not drawn)	-0.84	-14	-0.44	24	-6	0.64	x	x
O=C(Nc1ccc2c(c1)OCO2)c1ccc(COc2ccc3c(c2)CCC3)o1	-0.66	-13	-1.9*	61*	-3	0.36	647	232
CCOc1ccc(-n2c(=O)cc(N3CCN(c4ccccc4)CC3)[nH]c2=O)cc1	1.4	-4	-0.028	-15	4	-0.74	x	x
CC(OCC(O)CN(C)CCOc1ccccc1)c1ccc(Cl)cc1 (stereo not drawn)	0.21	-13	-2*	5	-12	-0.87	511*	203
CCCn1nc(C(=O)OCC(=O)c2ccc3c(c2)NC(=O)CO3)c2ccccc2c1=O	x	-18	x	0	5	x	x	x
O=C(NCc1ccc(F)cc1)c1cc(-c2ccco2)on1	-0.73	-4	-3.9*	5	2	1.2	673	177
CCOC(=O)Nc1ccc2c(c1)N(C(=O)CCN1CCOCC1)c1ccccc1S2=O (stereo not drawn)	-0.61	-25	-10*	-12	2	0.34	55*	240
CCOC(=O)c1c(NC(=O)Cc2cccs2)sc(C(=O)N2CCOCC2)c1C	x	x	x	x	-1	x	x	x
OC12CCCCC1C(c1ccc3c(c1)OCO3)N(Cc1ccccc1F)CC2 (stereo not drawn)	0.057	18	-0.067	-18	-17	0.9	x	x
O=C1NC(=S)S/C1=C/c1cccn1-c1cccc([N+](=O)[O-])c1	x	x	x	x	46	x	x	x
CCCCn1nnnc1NCc1cccs1	-0.16	-10	0.1	-12	1	0.59	x	x
O=C(NCCN1CCOCC1)c1ccc2c(c1)N(Cc1ccccc1F)C(=O)CS2	0.2	0	-3.8*	8	1	-0.033	172*	172
